A selection: hits, their analogues and other compounds. The true share with any hit is near 1.1%.
CaV13 ICDI inh: Primary screen for inhibitors of IQ motif and Ca2+-dependent inactivation inhibitor domain binding in CACNA1D, Förster resonance energy transfer in living cells, …; HEK cells, CFP/YFP FRET ICDI-IQ, plate reader, 10 min; percent FRET-ratio fall versus neutral wells; inhibition, % at 12.3 µM; 0.098% of 340,000 active; AID 743397;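 active means mean replicate inhibition of at least 30% and at least 1% of replicates passing that level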;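 further: 0% = median of the neutral control wells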
procasp3 activ: procaspase-3 (human) activation; recombinant procaspase-3 D3A, Ac-DEVD-pNA absorbance 405 nm; activation, % at 8.5 µM; AID 463141; 0.11% of 330,000 active; P42574;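 active means activation above the mean of all tested compounds plus 3 SD, cut at about 21% in these data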;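 further: 0% = DMSO alone and 100% = DMSO wells spiked with extra 5 µM PC-3 D3A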
Target sequence (P42574 whole entry D9A/D28A/D175A): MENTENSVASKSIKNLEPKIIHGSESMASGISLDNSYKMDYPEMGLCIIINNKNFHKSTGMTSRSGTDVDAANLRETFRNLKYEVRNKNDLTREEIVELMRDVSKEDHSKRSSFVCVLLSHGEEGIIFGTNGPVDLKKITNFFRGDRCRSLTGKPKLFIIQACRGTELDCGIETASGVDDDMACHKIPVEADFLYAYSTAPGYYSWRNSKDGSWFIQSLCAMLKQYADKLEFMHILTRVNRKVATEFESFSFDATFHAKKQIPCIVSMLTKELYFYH
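Assay system: Procaspase-3 D3A mutant, all three cleavage aspartates alanine. Buffer or medium: Zinc-free HEPES saline buffer with Triton X-100. Times: 1 h compound preincubation, 2 h substrate hydrolysis at 25 °C. Measured by: 405 nm absorbance of p-nitroaniline, reads at 0 and 120 min. Read-out basis: percent activation relative to control range. Replicates: singlicate.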
proCasp7 act: counter-screen: procaspase-7 (human) activation; activation, % at 8.5 µM; AID 463210; 0.093% of 330,000 active; recombinant procaspase-7, Ac-DEVD-pNA absorbance 405 nm; D23A/D198A/D206A triple mutant, cannot self-cleave; scale: DMSO 0, 5 µM enzyme 100; P55210;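 active means percent activation above the screen-wide mean plus 3 SD, cut at about 25% in these data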
Target sequence (P55210 whole entry D23A/D198A/D206A): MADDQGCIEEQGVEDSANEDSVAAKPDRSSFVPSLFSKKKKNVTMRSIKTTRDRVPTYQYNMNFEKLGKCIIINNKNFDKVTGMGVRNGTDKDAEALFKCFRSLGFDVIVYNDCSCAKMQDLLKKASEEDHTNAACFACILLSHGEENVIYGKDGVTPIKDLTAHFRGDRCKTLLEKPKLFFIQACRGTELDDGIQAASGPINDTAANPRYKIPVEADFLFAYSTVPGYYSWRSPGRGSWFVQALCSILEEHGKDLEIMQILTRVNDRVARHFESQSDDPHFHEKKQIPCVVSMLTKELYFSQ
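Replicates: singlicate. Assay system: Procaspase-7 triple mutant (PC-7 D3A). Signal: 405 nm absorbance of p-nitroaniline. Times: 1 h preincubation, 2 h reaction. Buffer or medium: Zinc-free HEPES pH 7.4 with 300 mM NaCl, 0.01% Triton X-100. Also added: DEVD-pNA substrate. Benchmarks: DMSO wells as 0%, DMSO with 5 µM added PC-7 as 100%.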
T cell HTS: modulates CD8 T cell binding to vesicles. 2C CD8+ T cell-vesicle binding, flow cytometry; hits give low values. 0.068% of 330,000 active. response (vesicle binding), % at 7 µM;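 active means response, share of CD8 T cells binding vesicles, and their 90th percentile fluorescence all below set limits, cut at about 80% in these data, passing the limit was not always enough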;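 further: values below 100% mean blocked vesicle binding to the CD8+ T cells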
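Assay system: 2C TCR transgenic mouse naive CD8+ T cells, MACS-purified | Read-out: CD8+ gate FL2 mean fluorescence as % of same-row positive control | Signal: High-throughput flow cytometry with anti-B7-1 and anti-CD8 staining | Timing: Binding step 1.5 h, 37 °C, antibody labelling 20 min, ice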
aDG glyco up: alpha-DG glycosylation activation; Pro5-aDG cells, alpha-DG glycosylation AlphaScreen (IIH6); 0% Pro5, 100% B10-LARGE cell signal; activation, % at 10 µM; 0.22% of 360,000 active; AID 624168;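 active means activation of at least 8% versus controls, or a plate z-score of at least 8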;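 further: Pro5 are CHO cells carrying HIG-tagged alpha-DG that lacks glycosylation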
GRK2 aptamer HTS: blocks RNA aptamer binding to human GRK2; 0.59% of 330,000 active; bead flow cytometry, FAM-aptamer displacement from GRK2; inhibition of aptamer binding, % at 10 µM; P25098;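 active means inhibition of aptamer binding above 40%, roughly 3 SD of noise, on plates passing a quality check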;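 further: median bead fluorescence of bound FAM aptamer so fluorescent compounds give negative values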
aDG glyco conf: alpha-DG glycosylation activation, confirmation; shares compounds with aDG glyco up; activation, % at 10 µM (by protocol); Pro5-aDG cells, IIH6 AlphaLISA; scaled to LARGE-overexpressing B10 cells as 100%; 17% of 600 active;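 active means activation of at least 7% in one or more replicates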;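 further: cells exposed to compound for two days before detection; 0% = DMSO-treated Pro5 cells and 100% = DMSO-treated B10-LARGE cells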
* marks the source's active call; other numbers are inactive results.

Cc1oc(-c2cccc(Cl)c2)nc1CN1CCC(C(=O)NCc2ccco2)CC1 was read as CaV13 ICDI inh -5, procasp3 activ 4, proCasp7 act 17, T cell HTS 458, aDG glyco up 0 and GRK2 aptamer HTS 0.
CCN(CC(=O)Nc1c(F)cccc1F)C(=O)c1ccc2ccccc2n1 was read as CaV13 ICDI inh -1, procasp3 activ -3, proCasp7 act 2, T cell HTS 195, aDG glyco up 0 and GRK2 aptamer HTS 0.
For COc1cc([N+](=O)[O-])ccc1NC(=O)COC(=O)CCS(=O)(=O)c1ccc(C)cc1 the results were CaV13 ICDI inh -5, procasp3 activ 8, proCasp7 act 2, T cell HTS 373, aDG glyco up 0 and GRK2 aptamer HTS 2.
`C=C(C)C(=O)Nc1cccc(C2=NOC3(C2)C[C@@H](C(N)=O)N(C(=O)[C@H]2CCC(=O)N2)C3)c1` (stereo partly drawn) gave CaV13 ICDI inh -4, procasp3 activ 6, proCasp7 act 16, T cell HTS 227, aDG glyco up 0 and GRK2 aptamer HTS 1.
For CCCCN(C)CCNC(=O)c1cc(-c2cccnc2)nc2ccc(S(=O)(=O)N3CCC(C)CC3)cc12 the results were CaV13 ICDI inh -3, procasp3 activ 6, proCasp7 act -14, T cell HTS inactive, aDG glyco up 5.4*, GRK2 aptamer HTS 0 and aDG glyco conf 4.2*.
Screening C=CCn1c(=N)n(CC(=O)c2ccc(Cl)cc2)c2ccccc21 returned CaV13 ICDI inh -4, procasp3 activ -3, proCasp7 act 5, T cell HTS 214, aDG glyco up 6.7*, GRK2 aptamer HTS 4 and aDG glyco conf 6.3*.
COC(=O)c1ccc(CSc2ccc3nnc(-c4ccccn4)n3n2)o1 was read as CaV13 ICDI inh -5, procasp3 activ -6, proCasp7 act 7, T cell HTS 420, aDG glyco up 4.7*, GRK2 aptamer HTS 3 and aDG glyco conf 0.
Screening COc1cc(CNC(=O)Nc2nc(C(N)Cc3ccc(Cl)cc3)cs2)cc(OC)c1OC (stereo not drawn) returned CaV13 ICDI inh -7, aDG glyco up 5.8* and aDG glyco conf 5.9*.
Cc1ccccc1Nc1nnc(SCC(=O)c2c(N)n(C)c(=O)n(C)c2=O)s1 was read as CaV13 ICDI inh -3, procasp3 activ 3, proCasp7 act 6, T cell HTS 215, aDG glyco up 0 and GRK2 aptamer HTS 0.
`CC1(C)CCCC(C)(C)N1CC(O)COCCOc1ccc(Br)cc1` (stereo not drawn) gave CaV13 ICDI inh -5, procasp3 activ 0, proCasp7 act 3, T cell HTS 426, aDG glyco up 0 and GRK2 aptamer HTS 0.
For CCOC(=O)c1c(NC(=O)CSc2ncnc3ccccc23)sc(C(C)=O)c1C the results were CaV13 ICDI inh -20, procasp3 activ -8, proCasp7 act -8, T cell HTS 395, aDG glyco up 1 and GRK2 aptamer HTS 0.
CC(=O)N(Cc1ccccc1)Cc1nc2sc(C)c(C)c2c(=O)[nH]1 was read as CaV13 ICDI inh -2, procasp3 activ -7, proCasp7 act -3, T cell HTS 263, aDG glyco up 0 and GRK2 aptamer HTS 4.
CN(C)c1cccc2c(S(=O)(=O)NCC3CCN(C(=O)C(=O)c4cc5ccccc5o4)CC3)cccc12 was read as CaV13 ICDI inh -11.
Cc1ccc(N(CC(=O)Nc2cc(C)cc(C)c2)S(=O)(=O)c2c(C)noc2C)cc1 was read as CaV13 ICDI inh -8, procasp3 activ 4, proCasp7 act -4, T cell HTS 145, aDG glyco up 7.6*, GRK2 aptamer HTS 2 and aDG glyco conf 1.
`C=CCc1c(C)nc(C)nc1N/N=C/c1ccc(N(C)C)cc1` gave procasp3 activ -16, proCasp7 act -5, T cell HTS 374, aDG glyco up 6.3*, GRK2 aptamer HTS 1 and aDG glyco conf 0.
O=C(CCN1N=C(c2ccccc2)CCC1=O)NC1CCCC1 was read as CaV13 ICDI inh -2, procasp3 activ -1, proCasp7 act 0, T cell HTS 389, aDG glyco up 3.0*, GRK2 aptamer HTS 0 and aDG glyco conf -1.
For CN(C(=O)CSc1ncnc2ccccc12)C1CCS(=O)(=O)C1 (stereo not drawn) the results were CaV13 ICDI inh -7, procasp3 activ 2, proCasp7 act -12, T cell HTS 189, aDG glyco up 4.5*, GRK2 aptamer HTS 2 and aDG glyco conf -1.
CC1Sc2ccc(C(=O)NCc3ccccn3)cc2NC1=O (stereo not drawn) was read as CaV13 ICDI inh -2, procasp3 activ -15, proCasp7 act -20, T cell HTS 581, aDG glyco up 5.5*, GRK2 aptamer HTS 0 and aDG glyco conf 1.
CC1CC1C(=O)Nc1nc(-c2ccccn2)cs1 (stereo not drawn) was read as procasp3 activ -12, proCasp7 act -13, T cell HTS 405, aDG glyco up 5.1*, GRK2 aptamer HTS 2 and aDG glyco conf 1.
COc1cccc(CNCC2CCCO2)c1 (stereo not drawn) was read as CaV13 ICDI inh -6, procasp3 activ 6, proCasp7 act 1, T cell HTS 259, aDG glyco up 0 and GRK2 aptamer HTS 1.
For O=C(CN1C(=O)NC2(CCCc3ccccc32)C1=O)c1ccccc1F (stereo not drawn) the results were CaV13 ICDI inh -5, procasp3 activ 6, proCasp7 act 3, T cell HTS 438, aDG glyco up 0 and GRK2 aptamer HTS 7.
COc1ccc(CC(=O)N/N=C/c2cccnc2)cc1OC was read as procasp3 activ 4, proCasp7 act 1, T cell HTS 363, aDG glyco up 6.5*, GRK2 aptamer HTS 1 and aDG glyco conf -1.
`Cc1cccc(C)c1NC(=O)CSc1nc(N2CCOCC2)nc(N2CCOCC2)n1` gave CaV13 ICDI inh -4, procasp3 activ 5, proCasp7 act 0, T cell HTS 448, aDG glyco up 0 and GRK2 aptamer HTS 5.
CCC(=O)N1c2ccc(S(=O)(=O)N3CCN(CC)CC3)cc2CC1C (stereo not drawn) was read as CaV13 ICDI inh -14, procasp3 activ -3, proCasp7 act 2, T cell HTS 269, aDG glyco up 0 and GRK2 aptamer HTS 2.
CCOC(=O)C1CCCN(C(=O)Cn2nc(C)c3c(C)n(-c4ccccc4)nc3c2=O)C1 (stereo not drawn) was read as CaV13 ICDI inh -7, procasp3 activ 6, proCasp7 act -1, T cell HTS 616, aDG glyco up 9.8*, GRK2 aptamer HTS 0 and aDG glyco conf 1.
Screening CCN=C1NC(CCc2ccccc2)C(C(=O)OC)=C(C)N1Cc1ccc(C(F)(F)F)cc1 (stereo not drawn) returned CaV13 ICDI inh -4.
